Reference: PMC8448912 (ChemMedChem, 2021)

Experiments:
Type in all cases: cell-based
A2780 (Ovary) = assay: MTT antiproliferative assay, 72 h; settings: Homo sapiens, A2780, 72 h, read-out: IC50 values
Summary of the method: (§1)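 Human cancer cell lines (breast MDA-MB-231 and MCF-7, ovarian A2780, colorectal Caco-2 and HT-29) exposed to test compound for 72 h. Growth measured by MTT assay. IC50 values reported as mean ± SDM, n = 3.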

MDA-MB-231 (Breast) = assay: MTT antiproliferative assay, 72 h; settings: Homo sapiens, MDA-MB-231, 72 h, read-out: IC50 values
Summary of the method: as §1

HT-29 (Colon) = assay: MTT antiproliferative assay, 72 h; settings: Homo sapiens, HT-29, 72 h, read-out: IC50 values
Summary of the method: as §1

MRC-5 (Normal lung) = assay: MTT antiproliferative assay, 72 h; settings: Homo sapiens, MRC5, 72 h, read-out: IC50 values
Caco-2 (Colon) = assay: MTT antiproliferative assay, 72 h; settings: Homo sapiens, Caco-2, 72 h, read-out: IC50 values
Summary of the method: as §1

MCF-7 (Breast) = assay: MTT antiproliferative assay, 72 h; settings: Homo sapiens, MCF7, 72 h, read-out: IC50 values
Summary of the method: as §1

[1] = system: panel of breast, ovarian and colorectal cancer cells; assay: antiproliferative activity in the panel of cell lines; settings: read-out: IC50 values in this screen
Summary of the method: as §1

IC50 (A2780 (Ovary)): 3.83 ± 0.02 µM
IC50 (MDA-MB-231 (Breast)): 5.8 ± 0.4 µM
IC50 (HT-29 (Colon)): 2400 ± 100 nM
IC50 (Caco-2 (Colon)): 3.7 ± 0.3 µM
IC50 (MCF-7 (Breast)): 21 ± 2 µM
IC50 [1]: 2 to 20 µM
SMILES: CC(=O)N(O)CCCCCNC(=O)CCC(=O)N(O)CCCCCNC(=O)CCC(=O)N(O)CCCCCN [DFO, desferrioxamine]
IC50 (MRC-5 (Normal lung)): 9 ± 1 µM
